Measurements: BindingDB's records for doi:10.1021/jm950797i (Medichem Research, 1996)

How the values were obtained:
[1] = target: T1, Gag-Pol polyprotein [489-587] (Human immunodeficiency virus 1, UniProt P04585); test: Inhibitory activity against RNA-dependent DNA polymerase (RDDP) of HIV-1 RT Nucleic Acid polymerase
T1 construct: 489-587
In short: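 Purified dimeric (p66/p51) HIV-1 RT (0.08 µg) in pH 8.0 Tris-HCl with KCl, MgCl2, DTT, glutathione, EGTA and BSA. Template-primer was 41 µM poly(rA) with 9.5 µM oligo(dT), plus 20 µM TTP and [3H]TTP. Incubated 1 h at 37 °C, stopped at 80 °C, and counted on filters. Prescreened at 200 µg/mL; IC50 taken from 10 half-log doses in duplicate.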

[2] = target: T1, Gag-Pol polyprotein [489-587]; test: Inhibitory activity against DNA -dependent DNA polymerase (DDDP) of HIV-1 RT Nucleic Acid polymerase
In short: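 Dimeric (p66/p51) HIV-1 RT in the RT buffer, reacted 1 h at 37 °C. Template was activated calf thymus DNA (final 20 µg/mL), with dATP, dCTP and dGTP each at final 50 µM plus 5 µCi [3H]TTP. Acid-insoluble label was counted by scintillation. Prescreened at 200 µg/mL, then 10 half-log concentrations in duplicate; IC50 read from dose-response curves.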

[3] = target: T1, Gag-Pol polyprotein [489-587]; test: Inhibitory activity against TIBO-resistant HIV-1 RT Nucleic Acid polymerase

| SMILES | IC50 [1] | IC50 [2] | IC50 [3] |
| --- | --- | --- | --- |
| CCCc1cc(=O)oc2c3c(c4c(c12)OC(C)(C)C=C4)O[C@@H](C)[C@H](C)[C@@H]3O | 27.8 µM | 156 µM | – |
| CCCc1cc(=O)oc2c3c(c4c(c12)OC(C)(C)C=C4)O[C@H](C)[C@@H](C)[C@@H]3O [(10R,11S,12S)-12-Hydroxy-6,6,10,11-tetramethyl-4-propyl-11,12-dihydro-6H,10H-dipyrano[2,3-f;2',3'-h]chromen-2-one] | – | 0.38 µM | 10.1 µM |
| CCCc1cc(=O)oc2c3c(c4c(c12)OC(C)(C)C=C4)O[C@@H](C)C(C)[C@@H]3O (stereo partly drawn) [(10S,12S)-12-Hydroxy-6,6,10,11-tetramethyl-4-propyl-11,12-dihydro-6H,10H-dipyrano[2,3-f;2',3'-h]chromen-2-one] | 0.97 µM | 0.7 µM | 17.6 µM |
